# Results reported in article PMC3158287 (Nature chemical biology, 2011).
# Changes are numbered by the printed parent chain.
# Assays:
# human cancer cell lines [1] = type: cell-based
# OSBP^M446W = molecular target: T1, OSBP^M446W (Homo sapiens, UniProt P22059, M446W); test: [3H]25-OHC binding assay, OSBP M446W mutant
# T1 sequence (P22059 1-807 M446W): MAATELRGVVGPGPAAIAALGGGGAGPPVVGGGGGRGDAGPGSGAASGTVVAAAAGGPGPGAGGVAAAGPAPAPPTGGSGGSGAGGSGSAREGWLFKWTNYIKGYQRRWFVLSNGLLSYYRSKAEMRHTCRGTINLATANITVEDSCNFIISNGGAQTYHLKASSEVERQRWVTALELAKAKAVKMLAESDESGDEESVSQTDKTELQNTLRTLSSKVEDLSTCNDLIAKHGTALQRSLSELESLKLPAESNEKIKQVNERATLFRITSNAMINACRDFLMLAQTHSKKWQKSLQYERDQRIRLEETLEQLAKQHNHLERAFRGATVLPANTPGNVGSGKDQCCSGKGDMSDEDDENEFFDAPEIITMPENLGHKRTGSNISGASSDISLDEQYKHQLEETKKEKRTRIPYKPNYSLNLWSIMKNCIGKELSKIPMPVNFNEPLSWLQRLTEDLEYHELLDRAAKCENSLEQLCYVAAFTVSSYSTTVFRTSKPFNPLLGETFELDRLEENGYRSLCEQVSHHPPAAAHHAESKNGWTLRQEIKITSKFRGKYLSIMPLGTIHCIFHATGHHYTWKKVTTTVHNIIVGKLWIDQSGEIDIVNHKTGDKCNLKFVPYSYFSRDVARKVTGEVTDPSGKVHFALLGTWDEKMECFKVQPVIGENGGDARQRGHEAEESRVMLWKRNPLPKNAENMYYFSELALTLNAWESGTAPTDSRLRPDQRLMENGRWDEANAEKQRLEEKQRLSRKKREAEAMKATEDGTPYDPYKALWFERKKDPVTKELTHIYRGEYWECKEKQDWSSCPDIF
# OSBP [2] = molecular target: T2, OSBP (Homo sapiens, UniProt P22059); test: OSBP protein levels by western blotting; type: cell-based; conditions: HCT-116 cells
# T2 sequence (P22059 1-807): T1 sequence (P22059 1-807 M446W) with W446M
# Outline: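 HCT-116 cells were treated with test compound at 50 nM or 10 nM over a time course including 24 h. Some samples also received proteasome inhibitor MG-132 or lactacystin. OSBP was measured by western blotting with polyclonal rabbit anti-OSBP (N-terminus) antibody. Data are n = 3, compared with vehicle-treated cells by two-tailed Student's t-test.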
# [3] = test system: sphingomyelin biosynthesis in CHO-K1 cells; test: Sphingomyelin biosynthesis, [3H]serine pulse labeling, CHO-K1; type: cell-based, Chinese hamster; conditions: CHO-K1 cells
# OSBP^V582M = molecular target: T3, OSBP^V582M (Homo sapiens, UniProt P22059, V582M); test: [3H]25-OHC binding assay, OSBP V582M mutant
# T3 sequence (P22059 1-807 V582M): T1 sequence (P22059 1-807 M446W) with W446M, V582M
# OSBP [4] = molecular target: T2, OSBP; test: OSBP localization by immunofluorescence microscopy, HCT-116; type: cell-based; conditions: HCT-116 cells, 4 h; 5 μM schweinfurthin A, 10 nM OSW-1, 20 nM cephalostatin 1
# Outline: (§1)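 Cells on coverslips were grown 72 h, then given test compound or vehicle (4 h for HCT-116). They were fixed 10 min in 3.7% formaldehyde/PBS and permeabilised 5 min in 0.5% Triton X-100. Blocking used Image-iT FX, then 1% BSA/PBS. Rabbit anti-OSBP (N-terminus) and mouse anti-p230 were applied overnight at 4 °C, then Alexa Fluor secondaries for 60 min with Hoechst 33258. Imaging was by confocal microscopy.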
# human cancer cell lines [5] = conditions: cited from earlier work
# [6] = test system: HCT-116 p21^−/− cells stably transfected with shOSBP or shNT; test: OSBP shRNA knockdown and dose-shift experiment; type: cell-based, human; conditions: 72 h
# Outline: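 HCT-116 p21−/− cells were stably transfected with OSBP-targeting or nontargeting shRNA in the pSIREN-RetroQ vector. […] Values are mean ± s.d. of 3–4 experiments, compared with shNT cells by two-tailed Student's t-test.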
# [7] = test system: HeLa cells overexpressing ORP4L; test: Overexpression-viability assay, ORP4L-Myc-His; type: cell-based, human; conditions: 48 h, versus lacZ
# HCT-116 p21^−/− cells [8] = test: Cell viability assay, HCT-116 p21-/-; type: cell-based, human; conditions: GI50 after 48 h
# Outline: (§2)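 HCT-116 p21+/+ and p21−/− cells were seeded in 96-well plates and rested 24 h. A time-zero plate was read with CellTiter-Blue (resazurin) after 90 min at 37 °C, fluorescence 544 nm ex / 590 nm em. Serially diluted test compound was added as 4× solution. Viability was re-read at 48 h and GI50 derived. For coadministration, 10 μM 25-OHC was added with test compound at 250 nM or 10 nM.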
# OSBP [9] = molecular target: T2, OSBP; test: OSBP localization by immunofluorescence microscopy, A549; type: cell-based; conditions: A549 cells
# Outline: as §1
# [10] = test system: HeLa cells overexpressing wild-type OSBP; test: Overexpression-viability assay, wild-type OSBP-Myc-His; type: cell-based, human; conditions: 48 h, versus lacZ
# CERT = CERT protein amount in treated cells; type: cell-based, human; conditions: GI90 concentration, HCT-116 or A549 cells
# HCT-116 cells = test: Suppression of antiproliferative activity by 25-OHC coadministration; type: cell-based, human
# Outline: as §2
# HCT-116 p21^−/− cells [11] = conditions: cited from earlier work
compound,measurement,setting,value
"C[C@H](CCCC(C)(C)O)[C@H]1CC[C@H]2[C@@H]3CC=C4C[C@@H](O)CC[C@]4(C)[C@H]3CC[C@]12C [25-OHC, 25-hydroxycholesterol, reference compound]",Cytotoxicity,human cancer cell lines [1],not cytotoxic at concentrations up to 10 μM
same,Kd,OSBP^M446W,41 nM
same,Effect on OSBP levels (compound alone),OSBP [2]; 25-OHC 10 μM,did not affect OSBP levels
same,Increase in the biosynthesis of sphingomyelin,"[3]; 5 μM, 6 h",approximately four
same,Effect on sphingomyelin biosynthesis,[3]; GI90 dose (15 μM),robust stimulation
same,Kd,OSBP^V582M,82 nM
"C[C@@H]1[C@]2(O[C@H]3C=C4[C@@H]5CC[C@H]6Cc7nc8c(nc7C[C@]6(C)[C@H]5C[C@@H](O)[C@]4(C)[C@]31O)C[C@@H]1CC[C@H]3C4=CC[C@@H]5[C@H](C)[C@@]6(OC[C@]45C(=O)C[C@@H]3[C@@]1(C)C8)OC(C)(C)C[C@H]6O)O[C@](C)(CO)C[C@H]2O [cephalostatin 1, Cephalostatin 1]",OSBP localization,OSBP [4],partially localize to the plasma membrane
same,GI50 (half-maximal inhibitory concentration),human cancer cell lines [5],nanomolar range
same,Sensitization by OSBP shRNA knockdown (GI50 shift shOSBP vs shNT),[6],four
same,Desensitization factor by ORP4L overexpression (relative GI30),[7],2–5
same,Ki,OSBP^M446W,31 nM
same,Reduction in OSBP protein levels,"OSBP [2]; 50 nM, 24 h",approximately 75%
same,p21^−/− selectivity of growth inhibition (HCT-116 p21^−/− versus wild-type),HCT-116 p21^−/− cells [8],selectively growth-inhibitory
same,Ki,OSBP^V582M,31 nM
same,OSBP localization,OSBP [9],dispersal or vesiculation of OSBP
same,Desensitization factor by OSBP overexpression (relative GI30),[10],2–5
same,Amount of CERT protein,CERT,not affected
same,Effect of 10 μM 25-OHC coadministration on growth inhibition,"HCT-116 cells; HCT-116 cells, 250 nM cephalostatin 1 or 10 nM OSW-1",nearly complete desensitization
same,inhibition at 0.25 µM,"HCT-116 cells; Homo sapiens, HCT-116, 48 h, read-out: Growth inhibition when administered alone",> 75%
CC(/C=C/C=C(C)/C=C/C=C(\C)C(=O)O)=C1/C(=O)C[C@H]2[C@@]3(C)CCC(=O)C(C)(C)[C@@H]3CC[C@]12C [stellettin E],Times more growth-inhibitory to HCT-116 p21^−/− cells than to HCT-116 wild-type cells,HCT-116 p21^−/− cells [11],117 times
